Bioassay records: PubChem, Johns Hopkins Ion Channel Center
This is a sample that favours compounds with a hit; in the whole collection about 2.3% have one here.
TRPC4 block – inhibitors of mouse TRPC4 channel | Q9QUQ5 | HEK293 TRPC4beta/mu-opioid, DAMGO-evoked Fluo4 calcium flux; active compounds read low | B-score at 10 µM | 0.39% of 300,000 active | AID 2247;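 active = B-score over 3 SD under the library average, no early fluorescence shift, positive overall ratio signal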
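Signal: kinetic Fluo4 fluorescence imaging of calcium influx. Material: stable TRPC4beta/mu-opioid receptor HEK293 cells. Probe or stimulus: DAMGO in two steps, submaximal then maximal.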
TRPC6 inh – inhibitors of mouse TRPC6 channel; Q61143; HEK293-TRPC6, membrane potential dye, ACh-evoked depolarization; active compounds read low; B-score at 10 µM; 1.1% of 310,000 active; AID 2553;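 active = B-score under library mean minus 3 SD, initial fluorescence not abnormally high, positive integrated signal ratio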;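 also: B-score derived from integrated fluorescence ratio over the kinetic read; more negative B-score means stronger inhibition of depolarization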
Target sequence (Q61143 whole entry, looked up): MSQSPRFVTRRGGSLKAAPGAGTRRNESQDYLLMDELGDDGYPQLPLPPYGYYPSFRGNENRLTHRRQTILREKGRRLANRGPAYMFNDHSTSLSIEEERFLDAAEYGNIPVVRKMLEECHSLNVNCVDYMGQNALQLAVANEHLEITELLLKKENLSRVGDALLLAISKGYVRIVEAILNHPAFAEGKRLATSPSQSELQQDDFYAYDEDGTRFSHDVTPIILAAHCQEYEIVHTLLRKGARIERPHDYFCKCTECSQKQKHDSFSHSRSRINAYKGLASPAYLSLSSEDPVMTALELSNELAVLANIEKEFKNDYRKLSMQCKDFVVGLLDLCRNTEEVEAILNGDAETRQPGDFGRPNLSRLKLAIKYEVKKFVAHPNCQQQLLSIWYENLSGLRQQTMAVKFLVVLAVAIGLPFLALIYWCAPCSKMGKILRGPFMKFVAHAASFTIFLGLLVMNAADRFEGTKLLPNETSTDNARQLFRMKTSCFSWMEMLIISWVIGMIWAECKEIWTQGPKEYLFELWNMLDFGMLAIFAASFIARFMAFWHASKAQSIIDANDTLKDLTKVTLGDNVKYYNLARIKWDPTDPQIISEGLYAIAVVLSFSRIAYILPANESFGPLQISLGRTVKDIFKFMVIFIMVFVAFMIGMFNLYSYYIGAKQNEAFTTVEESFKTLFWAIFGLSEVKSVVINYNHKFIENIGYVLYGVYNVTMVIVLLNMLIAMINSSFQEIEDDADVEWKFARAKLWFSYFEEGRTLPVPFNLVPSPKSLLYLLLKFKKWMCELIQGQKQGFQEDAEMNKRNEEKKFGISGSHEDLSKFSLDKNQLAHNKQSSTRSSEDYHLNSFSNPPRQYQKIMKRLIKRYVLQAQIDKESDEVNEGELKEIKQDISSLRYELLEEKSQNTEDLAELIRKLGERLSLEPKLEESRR
TRPC4 act – activators of mouse TRPC4 channel | Q9QUQ5 | HEK293 TRPC4beta/mu-opioid, Fluo4 calcium fluorescence; active compounds read high | B-score at 10 µM | 0.49% of 310,000 active | AID 2237;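 active = B-score above 5 SD of library B-scores, and initial fluorescence ratio not above library mean plus 5 SD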;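 also: positive B-score marks a calcium rise read as TRPC4 activation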
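Assay system: HEK293 stable line with TRPC4beta plus mu-opioid receptor. Times: dye 45 min RT, read 110 s. Measured by: kinetic Fluo4 calcium fluorescence. Measure: B score of integrated ratio. Controls: assay buffer as low control, maximal DAMGO as high control.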
TRPC4 potent – allosterically enhances the mouse TRPC4 cation channel. HEK293 TRPC4beta/mu-opioid, DAMGO EC20, Fluo-4 Ca2+ flux; active compounds read high. B-score at 10 µM. 0.42% of 310,000 active. AID 2227;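 active = B-score of calcium response area above 5 SD of library B-scores, with initial fluorescence ratio within 5 SD of library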
TRPC6 activator – mouse TRPC6 channel activation | HEK293-TRPC6 membrane potential dye fluorescence; active compounds read high | B-score at 10 µM | 0.13% of 310,000 active;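 active = B-score of the integrated fluorescence ratio above library mean plus 3 SD, and starting fluorescence ratio within library mean plus 5 SD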;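 also: higher score means more depolarization so channel activation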
TRPC4 spec 2 – second selectivity test of TRPC6 inhibitors: effect on mouse TRPC4. shares compounds with TRPC6 inh. HEK293 TRPC4/MOR, membrane potential dye fluorescence; channel activated by saturating DAMGO dose. inhibition, % at 10 µM. 42% of 920 active. AID 2776;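 active = compounds whose fluorescence signal differed from control wells by over 3 SD, either direction, in both duplicate plates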
TRPC4 spec – selectivity of TRPC6 inhibitors: effect on mouse TRPC4; shares compounds with TRPC6 inh; HEK293 TRPC4/mu-opioid, membrane potential fluorescence; activity change, negative = inhibition, % at 10 µM; 61% of 920 active;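 active = rise or fall in signal beyond 3 SD of buffer-only wells in both replicate plates, either sign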;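 also: integrated kinetic ratio of fluorescence range over baseline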
HEK293 MPD ctr 2-1 – parental HEK293 nonspecific activity of TRPC6 inhibitors, second screen | 31% of 920 active | shares compounds with TRPC6 inh | signal change vs control, % at 10 µM | parental HEK293 membrane potential dye fluorescence; maximal acetylcholine challenge after compound addition;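 active = membrane potential signal moving either way by over 3 SD of the maximum-effect control, in both duplicate plates, meaning non-specific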
HEK293 MPD ctr-1 – parental HEK293 nonspecific activity of TRPC6 inhibitors. shares compounds with TRPC6 inh. parental HEK293 membrane potential dye fluorescence. membrane potential signal change, % at 10 µM. 60% of 920 active. AID 2780;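 active = membrane potential signal shifting up or down by more than 3 SD of buffer-only wells, on both duplicate plates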
HEK293 MPD ctr-2 – parental HEK293 nonspecific activity of TRPC6 modulators; membrane potential dye fluorescence; membrane potential signal change, % at 10 µM; AID 488924; 51% of 2,400 active; shares compounds with TRPC6 inh;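 active = membrane potential signal moves up or down beyond 5 SD from buffer-only wells, on both duplicate plates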
HEK293 MPD ctr 2-2 – second counter-screen for TRPC6 modulators: effect in parental HEK293 cells; AID 488926; membrane potential dye fluorescence; after compound, maximal acetylcholine stimulation; shares compounds with TRPC6 inh; inhibition, % at 10 µM; 14% of 2,400 active;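 active = membrane potential signal drops by more than 5 SD from the mean control signal, in both duplicate plates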
TRPC4/MOR mod – selectivity of TRPC6 modulators against mouse TRPC4 | 69% of 2,400 active | AID 488927 | HEK293 TRPC4/mu-opioid, membrane potential fluorescence | percent change from control (negative = decrease, positive = increase), % at 10 µM | shares compounds with TRPC6 inh;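 active = membrane potential signal moved up or down beyond 5 SD of buffer control wells, in both duplicate plates, actives on both sides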
TRPC4/MOR inh 2 – second selectivity test of TRPC6 modulators against mouse TRPC4; shares compounds with TRPC6 inh; HEK293 TRPC4/mu-opioid, membrane potential dye fluorescence; stimulated with maximal-effect DAMGO; inhibition, % at 10 µM; 55% of 2,400 active; AID 488928;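 active = drop in membrane potential signal beyond 5 SD of the control wells in both duplicate plates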;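 also: TRPC4 counter screen for TRPC6 hits run under conditions tuned for TRPC6 not TRPC4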
TRPC6 block conf – confirmation of mouse TRPC6 inhibitors. shares compounds with TRPC6 inh. HEK293-TRPC6, membrane potential dye, ACh-evoked depolarization. inhibition, % at 10 µM. 43% of 3,300 active;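 active = fluorescence ratio falls more than 5 SD below the full-stimulation control mean, in both duplicate runs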;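 also: integrated fluorescence ratio of peak minus minimum over baseline after agonist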
TRPC6 act confirm – mouse TRPC6 activator confirmation. shares compounds with TRPC6 inh. HEK293-TRPC6 membrane potential dye fluorescence, FDSS. activation, % at 10 µM. 11% of 2,800 active;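 active = ratio signal rise beyond 5 SD above unstimulated control wells' mean, seen in both duplicate runs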
Each line names hits and unclear results; the compound was inactive in the other large screens (follow-up assays come after a bar, where shown).

O=C(OC(C(=O)NCc1ccc(F)cc1)c1ccccc1)c1ccco1 (stereo not drawn)	none
COc1ccc(CCNC(=O)c2ccc3nc[nH]c3c2)cc1	none
CCN1C(=O)/C(=C/C=C2\C=CN(CC)c3ccccc32)SC1=S	TRPC6 inh -6.1 | HEK293 MPD ctr-2 inactive | HEK293 MPD ctr 2-2 inactive | TRPC4/MOR mod -27% | TRPC4/MOR inh 2 80% | TRPC6 block conf inactive | TRPC6 act confirm inactive
CC(=O)Nc1ccc(CN2CCc3c([nH]c4ccccc34)C2c2ccccn2)cc1 (stereo not drawn)	TRPC6 inh -7.32, TRPC4 act 54 | HEK293 MPD ctr-2 inactive | HEK293 MPD ctr 2-2 inactive | TRPC4/MOR mod 65.5% | TRPC4/MOR inh 2 70.5% | TRPC6 block conf inactive | TRPC6 act confirm inactive
COc1cc(/C=C/C(=O)OCC(=O)N2CCCc3ccccc32)ccc1OC(F)F	none
COc1ccc(OCC(O)CNCc2ccco2)cc1 (stereo not drawn)	none
COc1ccccc1-c1nc(COc2ccc(Cl)cc2Cl)no1	none
O=C(c1ccc2c(=O)n3c(nc2c1)CCCCC3)N1CCN(C(c2ccccc2)c2ccccc2)CC1	TRPC6 inh -11 | TRPC4 spec 2 inactive | TRPC4 spec -9.3% | HEK293 MPD ctr 2-1 inactive | HEK293 MPD ctr-1 inactive | TRPC6 block conf inactive | TRPC6 act confirm inactive
O=C(c1cccc(-n2cccc2)c1)N1CCN(S(=O)(=O)c2c(F)cccc2F)CC1	TRPC6 inh -6.11 | HEK293 MPD ctr-2 inactive | HEK293 MPD ctr 2-2 inactive | TRPC4/MOR mod inactive | TRPC4/MOR inh 2 inactive | TRPC6 block conf 44.5%
Cc1cc(C(=O)N[C@H](c2ccccc2)[C@@]2(C)C[C@@H]2[C@@H](C)C(=O)Nc2ccc3ccccc3c2)n(C)n1	none
CCc1c(C)c(C#N)c2nc3ccccc3n2c1NCCN(C)C	TRPC6 inh -9.47 | HEK293 MPD ctr-2 -85.0% | HEK293 MPD ctr 2-2 112.5% | TRPC4/MOR mod -18.0% | TRPC4/MOR inh 2 75.5% | TRPC6 block conf 77.5% | TRPC6 act confirm inactive
CCN1CCN(CCNC(=O)C2CCN(Cc3nc(-c4ccc(Cl)cc4)oc3C)CC2)CC1	none
COCc1ccc(CN2CCCC(CO)(Cc3cccc(Cl)c3)C2)o1 (stereo not drawn)	none
CC(=O)Nc1ccc(NC(=O)c2ccccc2Nc2ccccc2)cc1	none
CN(C)CCCN(C(=O)c1nc2ccccc2s1)c1nc2ccc(F)cc2s1	none
CCN1CCCC1CNC(=O)c1ccc(Sc2ccc(F)cc2)c([N+](=O)[O-])c1 (stereo not drawn)	TRPC6 inh -8.2 | HEK293 MPD ctr-2 inactive | HEK293 MPD ctr 2-2 inactive | TRPC4/MOR mod inactive | TRPC4/MOR inh 2 56% | TRPC6 block conf 52% | TRPC6 act confirm inactive
CCn1ncc(C2=NOC(C(=O)Nc3cnn(C45CC6CC(CC(C6)C4)C5)c3)C2)c1C (stereo not drawn)	TRPC6 activator 19 | HEK293 MPD ctr-2 inactive | HEK293 MPD ctr 2-2 inactive | TRPC4/MOR mod inactive | TRPC4/MOR inh 2 inactive | TRPC6 act confirm 126%
Cc1cc(CNC(=O)c2cc(COc3ccc(F)c(F)c3)on2)nn1C	none
Cc1c(CCOC(=O)c2ccccc2)sc[n+]1Cc1ccccc1	TRPC6 inh -9.5 | TRPC4 spec 2 inactive | TRPC4 spec inactive | HEK293 MPD ctr 2-1 42% | HEK293 MPD ctr-1 inactive | TRPC6 block conf 61% | TRPC6 act confirm inactive
Cc1c(C(=O)N2CC[C@@H](N3CCC(O)CC3)[C@H](O)C2)[nH]c2ccc(Cl)cc12	none
CCC(C)[C@H]1CNCCN1CCc1cc(C(F)(F)F)cc(C(F)(F)F)c1 (stereo partly drawn)	TRPC6 inh -7.2 | TRPC4 spec 2 54% | TRPC4 spec inactive | HEK293 MPD ctr 2-1 inactive | HEK293 MPD ctr-1 inactive | TRPC6 block conf inactive | TRPC6 act confirm inactive
c1ccc(Cn2c(CNc3nc4ccccc4n3CCN3CCCCC3)nc3ccccc32)cc1	TRPC6 inh -6.7 | TRPC4 spec 2 59% | TRPC4 spec 11% | HEK293 MPD ctr 2-1 284% | HEK293 MPD ctr-1 6.9% | TRPC6 block conf inactive | TRPC6 act confirm inactive
COc1ccc(CCNC(C)=O)cc1	none
COc1ccc(/C=C2/C(=O)C(C)(C(C)C)CCC2C)cc1 (stereo not drawn)	none
Cc1cccc(-c2cc3nc(C)cc(NCCCN(C)C)n3n2)c1	TRPC6 inh -7.2, TRPC4 potent 13 | HEK293 MPD ctr-2 -194% | HEK293 MPD ctr 2-2 74% | TRPC4/MOR mod -40% | TRPC4/MOR inh 2 60% | TRPC6 block conf 56% | TRPC6 act confirm inactive
COc1ccc(-c2csc(N(CCCN(C)C)C(=O)c3ccccc3Cl)n2)cc1	TRPC6 inh -7.9 | TRPC4 spec 2 37% | TRPC4 spec inactive | HEK293 MPD ctr 2-1 inactive | HEK293 MPD ctr-1 inactive | TRPC6 block conf 59% | TRPC6 act confirm inactive
CCCCn1c(=N)n(CC(O)COc2ccccc2)c2ccccc21 (stereo not drawn)	none
COC(=O)CN1C(=O)S/C(=C/c2ccc(N3CCCCC3)o2)C1=O	TRPC6 activator 13 | HEK293 MPD ctr-2 162% | HEK293 MPD ctr 2-2 inactive | TRPC4/MOR mod 90% | TRPC4/MOR inh 2 inactive | TRPC6 block conf inactive | TRPC6 act confirm 35%
OC(CCN1CCCCC1)(c1ccccc1)c1ccccc1	TRPC6 inh -7.08 | TRPC4 spec 2 inactive | TRPC4 spec 17.3% | HEK293 MPD ctr 2-1 -7.0% | HEK293 MPD ctr-1 12.0% | TRPC6 block conf 73.7%
